Source: ChEMBL document CHEMBL1133445, “Nonpeptide alpha(v)beta(3) antagonists. 1. Transformation of a potent, integrin-selective alpha(IIb)beta(3) antagonist into a potent alpha(v)beta(3) antagonist” (J Med Chem, 2000)

Tests used:
Homo sapiens = species: Homo sapiens; assay: In vitro inhibition of the rate of ADP-stimulated human gel-filtered platelet aggregation (PLAGGIN); assay type: functional
Procedure, shortened: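 Gel-filtered human platelets at 2×10^8/mL with 0.1 mg/mL human fibrinogen and 1 mM CaCl2. Light-transmittance aggregometry at 37 °C, with aggregation started by 10 μM ADP in the presence of test compound or vehicle.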

Integrin alpha-V/beta-3 [1] = molecular target: T1, Integrin alpha-V/beta-3 (Homo sapiens, UniProt P05106+P06756); assay: Displacement of [125I]echistatin from human recombinant alpha-v beta-3 receptor; assay type: protein-complex assay
Procedure, shortened: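 Cell extracts of HEK 293 stably transfected with human αvβ3 (~10 × 10^6 receptors/cell) incubated with 30 pM 125I-echistatin in Tris-HCl pH 7.8 buffer with NaCl, Ca/Mg and 0.1% BSA. Nonspecific binding with 1 μM unlabeled echistatin. Bound ligand separated by filtration on poly(ethylenimine)-soaked filters and gamma-counted. Error given as SD.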

Integrin alpha-V/beta-3 [2] = molecular target: T1, Integrin alpha-V/beta-3; assay: Displacement of [125I]nonpeptide ligand (compound 7) from purified human recombinant alphaV-beta3; assay type: protein-complex assay
Procedure, shortened: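 αvβ3 purified from 293 cells overexpressing human recombinant receptor, captured on wheatgerm agglutinin scintillation proximity beads. Incubated with ~40 pM final 125I-labeled nonpeptide ligand in HEPES pH 7.5 binding buffer with Ca2+/Mg2+, overnight at 4 °C with rocking. Nonspecific binding with 1 μM final cold ligand. Counted by scintillation; IC50 derived. Error given as SD.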

Rattus norvegicus [3] = species: Rattus norvegicus; assay: In vitro inhibition of rat osteoclast-mediated bone resorption (BONE RES)
[4] = Half-life following a 1 mg/kg iv bolus dose to male rats (n=4); assay type: ADME, organism-based; set-up: dose 1 mg/kg, route intravenous; details: rat, in vivo
Rattus norvegicus [5] = assay: Inhibition of the increase of serum calcium levels in a dose-dependent fashion after subcutaneous infusion for 6 hr to TPTX rats at doses 0.20, 0.67, and 2 mg/kg/h; assay type: organism-based; set-up: route subcutaneous
Procedure, shortened: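 Rats thyroparathyroidectomized and kept on a low-calcium diet; those with serum Ca < 8 mg/dL used. On day 3, anesthetized rats got subcutaneous infusion of vehicle or compound. Bovine PTH(1–34) at 0.03 nmol/h by osmotic minipump started 30 min later. Serum calcium measured at baseline and at the 4–6 h endpoint. Plasma drug levels measured by the echistatin binding bioassay.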

Integrin alpha-V/beta-3 [6] = molecular target: T1, Integrin alpha-V/beta-3; assay: Dissociation constant of radiolabeled compound binding to alpha-v-beta-3; assay type: protein-complex assay

T1 sequence (P05106 27-788 limits assumed): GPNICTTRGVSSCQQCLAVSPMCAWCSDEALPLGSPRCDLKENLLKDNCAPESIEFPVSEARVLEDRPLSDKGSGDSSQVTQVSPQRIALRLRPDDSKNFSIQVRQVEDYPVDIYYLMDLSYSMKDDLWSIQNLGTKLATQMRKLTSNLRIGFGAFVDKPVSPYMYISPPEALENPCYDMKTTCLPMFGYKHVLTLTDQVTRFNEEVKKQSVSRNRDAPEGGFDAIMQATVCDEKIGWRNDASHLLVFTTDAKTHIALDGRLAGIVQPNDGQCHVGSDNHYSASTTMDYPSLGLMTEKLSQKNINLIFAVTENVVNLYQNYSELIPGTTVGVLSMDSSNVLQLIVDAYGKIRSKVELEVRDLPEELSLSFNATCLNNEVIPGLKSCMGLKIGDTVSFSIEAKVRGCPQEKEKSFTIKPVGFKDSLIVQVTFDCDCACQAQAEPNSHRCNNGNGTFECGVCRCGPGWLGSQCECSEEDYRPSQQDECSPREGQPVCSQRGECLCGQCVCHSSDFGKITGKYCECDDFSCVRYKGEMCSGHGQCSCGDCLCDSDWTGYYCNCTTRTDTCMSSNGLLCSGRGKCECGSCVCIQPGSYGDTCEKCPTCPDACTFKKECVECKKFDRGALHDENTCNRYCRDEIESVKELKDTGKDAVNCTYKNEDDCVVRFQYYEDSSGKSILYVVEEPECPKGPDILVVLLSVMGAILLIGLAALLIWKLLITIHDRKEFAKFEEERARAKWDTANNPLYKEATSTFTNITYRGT
T1 sequence (P06756 31-889 limits assumed): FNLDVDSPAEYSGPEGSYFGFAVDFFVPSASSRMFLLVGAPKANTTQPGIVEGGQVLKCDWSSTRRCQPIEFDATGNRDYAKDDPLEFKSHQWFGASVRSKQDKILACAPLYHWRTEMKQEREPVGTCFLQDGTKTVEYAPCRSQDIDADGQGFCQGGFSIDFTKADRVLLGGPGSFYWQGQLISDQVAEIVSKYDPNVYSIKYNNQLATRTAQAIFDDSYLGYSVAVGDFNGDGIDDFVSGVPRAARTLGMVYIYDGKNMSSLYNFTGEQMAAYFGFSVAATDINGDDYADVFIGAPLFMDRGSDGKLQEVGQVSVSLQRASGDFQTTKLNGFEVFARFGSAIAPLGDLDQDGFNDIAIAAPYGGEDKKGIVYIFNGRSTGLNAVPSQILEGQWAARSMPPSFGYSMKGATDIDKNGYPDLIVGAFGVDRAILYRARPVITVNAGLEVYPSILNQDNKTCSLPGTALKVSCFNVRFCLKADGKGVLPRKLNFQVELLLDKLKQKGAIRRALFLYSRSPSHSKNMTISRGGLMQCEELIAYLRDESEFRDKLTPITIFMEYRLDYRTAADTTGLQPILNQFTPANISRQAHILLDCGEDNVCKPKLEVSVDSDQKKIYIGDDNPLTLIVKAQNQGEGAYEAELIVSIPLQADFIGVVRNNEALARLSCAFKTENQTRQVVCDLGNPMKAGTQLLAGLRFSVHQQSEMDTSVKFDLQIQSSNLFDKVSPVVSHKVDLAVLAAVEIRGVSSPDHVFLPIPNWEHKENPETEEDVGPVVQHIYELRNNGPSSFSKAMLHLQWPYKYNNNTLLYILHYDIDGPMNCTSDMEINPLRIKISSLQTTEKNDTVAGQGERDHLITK
T1 sequence (P06756 891-1048 limits assumed): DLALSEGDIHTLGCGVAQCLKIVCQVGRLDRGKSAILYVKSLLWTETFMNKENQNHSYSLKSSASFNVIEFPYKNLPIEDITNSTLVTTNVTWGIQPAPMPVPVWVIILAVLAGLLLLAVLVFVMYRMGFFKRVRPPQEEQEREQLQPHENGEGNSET

SMILES | IC50 (Homo sapiens) [nM] | IC50 (Integrin alpha-V/beta-3 [1]) [nM] | IC50 (Integrin alpha-V/beta-3 [2]) [nM] | IC50 (Rattus norvegicus [3]) [nM] | half-life [4] [min] | IC50 (Rattus norvegicus [5]) [nM] | Kd (Integrin alpha-V/beta-3 [6]) [nM]
O=C(NC[C@H](NS(=O)(=O)c1ccccc1)C(=O)O)c1ccc(OCCC2CCNCC2)cc1 | 10 | > 1000 | > 1000 | – | – | – | –
Nc1cccc(CCc2ccc(C(=O)NC[C@H](NS(=O)(=O)c3ccccc3)C(=O)O)cc2)n1 | 140 | 0.4 | 0.44 | 8 | – | – | –
O=C(NC[C@H](NS(=O)(=O)c1ccccc1)C(=O)O)c1ccc(OCCNC2=NCCCN2)cc1 | 44 | 0.7 | 0.93 | 46 | – | – | –
O=C(NC[C@H](NS(=O)(=O)c1ccccc1)C(=O)O)c1ccc(CCc2ccc3c(n2)NCCC3)cc1 | 260 | 0.3 | 0.07 | 3 | < 30 | 200 | –
N=C(N)NCCOc1ccc(C(=O)NC[C@H](NS(=O)(=O)c2ccccc2)C(=O)O)cc1 | 17 | 1.8 | 10.7 | 300 | – | – | –
Nc1cccc(CCc2ccc(C(=O)NC[C@H](NS(=O)(=O)c3ccc(I)cc3)C(=O)O)cc2)n1 | 1600 | 0.1 | 0.08 | – | – | – | 0.06
